Measurements: ChEMBL document CHEMBL2029265, “2-(Pyrrolidin-1-yl)ethyl-3,4-dihydroisoquinolin-1(2H)-one derivatives as potent and selective histamine-3 receptor antagonists” (J Med Chem, 2012)
One block for each molecule: values may come before it.

Columns and labels:
Cytochrome P450 2D6 = Cytochrome P450 2D6 (Homo sapiens, UniProt P10635); assay: Inhibition of CYP2D6 in human liver microsomes up to 100 uM; type: ADME, Microsome
Outline: (§1)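 Human liver microsomes were incubated with test article at varying concentrations up to 100 μM. Activities measured were CYP1A2, 2A6, 2B6, 2C8, 2C9, 2C19 and 2D6, plus CYP3A4 via midazolam 1′-hydroxylation and via testosterone 6β-hydroxylation.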

Albumin = Albumin (Homo sapiens, UniProt P02768); assay: Binding affinity to human serum albumin; type: ADME; conditions: isolated protein
Outline: (§2)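 Binding to human serum albumin and to α1-acid glycoprotein was assessed by Biacore analysis.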

Cytochrome P450 3A4 [1] = molecular target: T1, Cytochrome P450 3A4 (Homo sapiens, UniProt P08684); assay: Inhibition of CYP3A4 in human liver microsomes up to 100 uM; type: ADME, Microsome; outline: as §1
[2] = Apparent permeability from apical to basolateral side of human Caco2 cells; type: ADME, cell-based; conditions: Caco-2
Outline: (§3)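 Permeability was measured across Caco-2 epithelial monolayers in both the apical→basolateral and basolateral→apical directions. Apparent permeability is reported in 10−6 cm/s, and a directional ratio (B→A over A→B) was derived.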

Cytochrome P450 2C9 = Cytochrome P450 2C9 (Homo sapiens, UniProt P11712); assay: Inhibition of CYP2C9 in human liver microsomes up to 100 uM; type: ADME, Microsome; outline: as §1
[3] = Binding affinity to human alpha1-acid glycoprotein; type: ADME; outline: as §2
Liver = assay: Metabolic stability in beagle dog liver microsomes assessed as GSH adduct formation at 1 uM after 30 mins in presence of NADPH and UDPGA; type: ADME, Canis lupus familiaris, Microsome; conditions: 0.5 h
Outline: (§4)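 Incubations used liver microsomes with NADPH + UDPGA. Glutathione adduct formation was monitored.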

Brain = assay: AUC (0 to infinity) in rat brain at 10 mg/kg, po; type: ADME, organism-based; design: dose 10 mg/kg, route oral, time infinity; conditions: in vivo
Outline: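 Rats were dosed orally at 10 mg/kg. AUC0→∞ was determined in both brain and plasma, and the brain/plasma ratio was calculated from the two AUCs.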

Histamine H1 receptor = Histamine H1 receptor (Homo sapiens, UniProt P35367); assay: Binding affinity to H1 receptor
[4] = Apparent permeability from basolateral to apical side of human Caco2 cells; type: ADME, cell-based; conditions: Caco-2; outline: as §3
[5] = Half life in cynomolgus monkey liver microsomes at 1 uM after 30 mins in presence of NADPH and UDPGA; type: ADME, Macaca fascicularis, Microsome
Outline: (§5)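 Liver microsomes from rat, dog, monkey and human were incubated with phase I + II cofactors (NADPH + UDPGA). Half-life was measured in minutes.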

[6] = Half life in Sprague-Dawley rat liver microsomes at 1 uM after 30 mins in presence of NADPH and UDPGA; type: ADME, Microsome; outline: as §5
Cytochrome P450 2A6 = Cytochrome P450 2A6 (Homo sapiens, UniProt P11509); assay: Inhibition of CYP2A6 in human liver microsomes up to 100 uM; type: ADME, Microsome; outline: as §1
[7] = molecular target: Sodium-dependent dopamine transporter (Homo sapiens, UniProt Q01959); assay: Binding affinity to DAT
[8] = molecular target: Sodium-dependent serotonin transporter (Homo sapiens, UniProt P31645); assay: Binding affinity to 5-HT transporter
[9] = molecular target: T2, 5-hydroxytryptamine receptor 1A (Homo sapiens, UniProt P08908); assay: Binding affinity to 5-HT1A receptor
T2 sequence (P08908 whole entry): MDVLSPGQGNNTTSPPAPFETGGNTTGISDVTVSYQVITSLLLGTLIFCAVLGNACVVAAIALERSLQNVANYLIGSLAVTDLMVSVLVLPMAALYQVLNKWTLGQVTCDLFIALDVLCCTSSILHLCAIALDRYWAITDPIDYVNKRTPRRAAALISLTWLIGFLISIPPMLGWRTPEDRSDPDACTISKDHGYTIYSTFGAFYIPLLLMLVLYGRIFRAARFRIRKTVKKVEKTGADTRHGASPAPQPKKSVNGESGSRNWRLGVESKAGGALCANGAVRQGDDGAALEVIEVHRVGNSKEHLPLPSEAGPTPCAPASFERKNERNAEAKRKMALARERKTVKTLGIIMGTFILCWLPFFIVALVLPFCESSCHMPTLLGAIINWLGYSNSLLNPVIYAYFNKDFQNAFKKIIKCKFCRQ

Cytochrome P450 2C8 = Cytochrome P450 2C8 (Homo sapiens, UniProt P10632); assay: Inhibition of CYP2C8 in human liver microsomes up to 100 uM; type: ADME, Microsome; outline: as §1
[10] = molecular target: 5-hydroxytryptamine receptor 2B (Homo sapiens, UniProt P41595); assay: Binding affinity to 5-HT2B receptor
D(2) dopamine receptor = D(2) dopamine receptor (Homo sapiens, UniProt P14416); assay: Binding affinity to D2 receptor
Histamine H2 receptor = Histamine H2 receptor (Homo sapiens, UniProt P25021); assay: Binding affinity to H2 receptor
Liver microsomes [11] = assay: Metabolic stability in human liver microsomes assessed as GSH adduct formation at 1 uM after 30 mins in presence of NADPH and UDPGA; type: ADME, Microsome; conditions: 0.5 h; outline: as §4
[12] = Fraction unbound in human plasma; type: ADME, cell-free
Outline: (§6)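 Free fraction in human and rat plasma was determined by ultrafiltration.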

Liver microsomes [13] = assay: Metabolic stability in Sprague-Dawley rat liver microsomes assessed as GSH adduct formation at 1 uM after 30 mins in presence of NADPH and UDPGA; type: ADME, Microsome; conditions: 0.5 h; outline: as §4
[14] = Half life in beagle dog liver microsomes at 1 uM after 30 mins in presence of NADPH and UDPGA; type: ADME, Canis lupus familiaris, Microsome; outline: as §5
Cytochrome P450 3A4 [15] = molecular target: T1, Cytochrome P450 3A4; assay: Inhibition of CYP3A4-mediated testosterone-6beta-hydroxylation activity in human liver microsomes at 100 uM; type: ADME, Microsome; outline: as §1
Cytochrome P450 1A2 = Cytochrome P450 1A2 (Homo sapiens, UniProt P05177); assay: Inhibition of CYP1A2 in human liver microsomes up to 100 uM; type: ADME, Microsome; outline: as §1
[16] = Metabolic stability in cynomolgus monkey liver microsomes assessed as GSH adduct formation at 1 uM after 30 mins in presence of NADPH and UDPGA; type: ADME, Macaca fascicularis, Microsome; conditions: 0.5 h; outline: as §4
[17] = Fraction unbound in rat plasma; type: ADME, cell-free; outline: as §6
Cytochrome P450 2B6 = Cytochrome P450 2B6 (Homo sapiens, UniProt P20813); assay: Inhibition of CYP2B6 in human liver microsomes up to 100 uM; type: ADME, Microsome; outline: as §1
Cytochrome P450 2C19 = Cytochrome P450 2C19 (Homo sapiens, UniProt P33261); assay: Inhibition of CYP2C19 in human liver microsomes up to 100 uM; type: ADME, Microsome; outline: as §1
Histamine H3 receptor [18] = molecular target: T3, Histamine H3 receptor (Homo sapiens, UniProt Q9Y5N1); assay: Inverse agonist activity at human H3 receptor expressed in HEK293T cells assessed as inhibition of {35S]GTPgamma binding; type: cell-based, HEK-293T
Outline: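 Basal [35S]GTPγS binding was measured in membranes from HEK cells expressing human H3 receptor, across a range of concentrations. EC50 and maximal inhibition relative to basal binding were derived.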

[19] = Half life in human liver microsomes at 1 uM after 30 mins in presence of NADPH and UDPGA; type: ADME, Microsome; outline: as §5
Cytochrome P450 3A4 [20] = molecular target: T1, Cytochrome P450 3A4; assay: Inhibition of CYP3A4-mediated midazolam-1'-hydroxylation activity in human liver microsomes at 100 uM; type: ADME, Microsome; outline: as §1
[21] = Ratio of Brain AUC (0 to infinity) to plasma AUC (0 to infinity) in rat at 10 mg/kg, po; type: ADME, organism-based; design: dose 10 mg/kg, route oral; conditions: read-out: BPR
Outline: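 Rats dosed orally at 10 mg/kg; brain and plasma AUC0→∞ measured, ratio taken as brain/plasma. Oral vehicle 2% Tween/0.5% methyl cellulose in water.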

[22] = molecular target: T4, Alpha-2A adrenergic receptor (Homo sapiens, UniProt P08913); assay: Binding affinity to alpha-2A receptor
T4 sequence (P08913 whole entry): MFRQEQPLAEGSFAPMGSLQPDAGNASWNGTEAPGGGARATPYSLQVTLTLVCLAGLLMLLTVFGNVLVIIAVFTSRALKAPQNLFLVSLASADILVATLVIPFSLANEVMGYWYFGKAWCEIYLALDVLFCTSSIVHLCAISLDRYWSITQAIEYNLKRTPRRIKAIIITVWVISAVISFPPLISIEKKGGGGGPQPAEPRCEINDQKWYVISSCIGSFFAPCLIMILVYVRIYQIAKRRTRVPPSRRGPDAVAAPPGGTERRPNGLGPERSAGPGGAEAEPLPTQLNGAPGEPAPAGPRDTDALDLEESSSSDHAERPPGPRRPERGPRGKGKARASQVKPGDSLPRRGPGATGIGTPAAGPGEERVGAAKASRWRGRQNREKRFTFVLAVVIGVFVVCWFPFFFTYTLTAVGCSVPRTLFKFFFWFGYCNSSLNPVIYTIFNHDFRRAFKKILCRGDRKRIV

[23] = molecular target: 5-hydroxytryptamine receptor 6 (Homo sapiens, UniProt P50406); assay: Binding affinity to 5-HT6 receptor
Plasma = assay: AUC (0 to infinity) in rat plasma at 10 mg/kg, po; type: ADME, organism-based; design: time infinity, dose 10 mg/kg, route oral; conditions: in vivo
Histamine H3 receptor [24] = molecular target: T3, Histamine H3 receptor; assay: Displacement of [3H]-(R)-alpha-methylhistamine from human H3 receptor expressed in HEK293T cells after 120 mins by scintillation counting; type: cell-based, HEK-293T
CYP3A4 = CYP3A4 (Homo sapiens, UniProt P08684); assay: Inhibition of CYP3A4 at 3 uM; type: ADME
Histamine H3 receptor [25] = molecular target: Histamine H3 receptor (Rattus norvegicus, UniProt Q9QYN8); assay: Displacement of [3H]-(R)-alpha-methylhistamine from rat H3 receptor expressed in HEK293T cells after 120 mins by scintillation counting; type: cell-based, HEK-293T

T3 sequence (Q9Y5N1 whole entry): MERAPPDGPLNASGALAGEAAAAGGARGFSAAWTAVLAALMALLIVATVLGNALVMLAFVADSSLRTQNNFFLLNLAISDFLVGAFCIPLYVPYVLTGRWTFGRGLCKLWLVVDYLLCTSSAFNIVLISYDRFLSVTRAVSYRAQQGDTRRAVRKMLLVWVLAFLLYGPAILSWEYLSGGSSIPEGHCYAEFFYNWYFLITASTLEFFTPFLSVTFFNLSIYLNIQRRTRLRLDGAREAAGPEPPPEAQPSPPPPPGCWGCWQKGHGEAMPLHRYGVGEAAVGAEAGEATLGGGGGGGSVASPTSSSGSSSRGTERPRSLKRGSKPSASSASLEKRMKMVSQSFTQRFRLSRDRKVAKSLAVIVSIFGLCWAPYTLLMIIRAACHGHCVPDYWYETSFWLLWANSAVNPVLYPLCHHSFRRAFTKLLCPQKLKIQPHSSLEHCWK
T1 sequence (P08684 whole entry): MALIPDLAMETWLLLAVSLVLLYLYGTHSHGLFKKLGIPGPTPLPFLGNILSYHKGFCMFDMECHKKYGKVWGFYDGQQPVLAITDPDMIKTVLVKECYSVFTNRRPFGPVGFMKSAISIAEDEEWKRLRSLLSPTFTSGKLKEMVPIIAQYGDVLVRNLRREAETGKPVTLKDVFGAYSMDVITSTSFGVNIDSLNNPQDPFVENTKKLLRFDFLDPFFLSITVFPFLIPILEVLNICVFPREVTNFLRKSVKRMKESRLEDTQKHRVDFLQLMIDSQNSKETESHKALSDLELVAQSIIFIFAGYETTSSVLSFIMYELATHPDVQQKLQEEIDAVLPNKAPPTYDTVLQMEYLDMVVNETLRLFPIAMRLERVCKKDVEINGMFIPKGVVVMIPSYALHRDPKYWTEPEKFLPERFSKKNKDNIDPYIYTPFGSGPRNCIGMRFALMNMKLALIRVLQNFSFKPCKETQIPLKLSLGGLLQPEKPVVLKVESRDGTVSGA
Cytochrome P450 2C9, sequence (P11712 whole entry): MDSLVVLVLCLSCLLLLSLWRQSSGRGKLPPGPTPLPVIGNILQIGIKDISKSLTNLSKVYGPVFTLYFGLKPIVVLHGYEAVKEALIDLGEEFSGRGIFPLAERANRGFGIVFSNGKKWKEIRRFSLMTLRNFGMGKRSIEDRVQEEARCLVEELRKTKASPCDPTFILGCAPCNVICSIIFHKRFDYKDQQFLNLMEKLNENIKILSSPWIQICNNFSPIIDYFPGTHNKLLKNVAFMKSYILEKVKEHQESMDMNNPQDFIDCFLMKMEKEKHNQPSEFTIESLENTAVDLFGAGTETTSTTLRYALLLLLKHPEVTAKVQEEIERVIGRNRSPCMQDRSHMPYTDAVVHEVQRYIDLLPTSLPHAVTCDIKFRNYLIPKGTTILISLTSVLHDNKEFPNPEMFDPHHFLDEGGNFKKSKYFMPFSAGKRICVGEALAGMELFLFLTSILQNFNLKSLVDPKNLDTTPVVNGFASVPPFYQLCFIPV
Sodium-dependent dopamine transporter, sequence (Q01959 whole entry): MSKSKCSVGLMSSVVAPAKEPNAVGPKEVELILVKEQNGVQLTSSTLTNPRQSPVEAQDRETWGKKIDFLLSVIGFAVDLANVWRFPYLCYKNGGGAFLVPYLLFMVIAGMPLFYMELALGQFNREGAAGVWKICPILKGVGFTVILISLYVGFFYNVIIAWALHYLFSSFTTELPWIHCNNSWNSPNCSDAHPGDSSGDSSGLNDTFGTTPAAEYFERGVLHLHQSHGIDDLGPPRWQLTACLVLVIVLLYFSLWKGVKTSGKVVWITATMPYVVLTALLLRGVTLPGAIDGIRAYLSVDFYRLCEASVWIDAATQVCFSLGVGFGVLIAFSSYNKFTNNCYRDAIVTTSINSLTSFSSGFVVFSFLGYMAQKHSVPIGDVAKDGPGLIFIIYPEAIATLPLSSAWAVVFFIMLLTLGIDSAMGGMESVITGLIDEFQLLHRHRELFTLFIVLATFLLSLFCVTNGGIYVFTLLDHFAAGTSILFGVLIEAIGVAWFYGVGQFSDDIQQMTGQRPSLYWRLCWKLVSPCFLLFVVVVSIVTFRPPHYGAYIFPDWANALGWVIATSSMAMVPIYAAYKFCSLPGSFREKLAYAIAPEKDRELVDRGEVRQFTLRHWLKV
Sodium-dependent serotonin transporter, sequence (P31645 whole entry): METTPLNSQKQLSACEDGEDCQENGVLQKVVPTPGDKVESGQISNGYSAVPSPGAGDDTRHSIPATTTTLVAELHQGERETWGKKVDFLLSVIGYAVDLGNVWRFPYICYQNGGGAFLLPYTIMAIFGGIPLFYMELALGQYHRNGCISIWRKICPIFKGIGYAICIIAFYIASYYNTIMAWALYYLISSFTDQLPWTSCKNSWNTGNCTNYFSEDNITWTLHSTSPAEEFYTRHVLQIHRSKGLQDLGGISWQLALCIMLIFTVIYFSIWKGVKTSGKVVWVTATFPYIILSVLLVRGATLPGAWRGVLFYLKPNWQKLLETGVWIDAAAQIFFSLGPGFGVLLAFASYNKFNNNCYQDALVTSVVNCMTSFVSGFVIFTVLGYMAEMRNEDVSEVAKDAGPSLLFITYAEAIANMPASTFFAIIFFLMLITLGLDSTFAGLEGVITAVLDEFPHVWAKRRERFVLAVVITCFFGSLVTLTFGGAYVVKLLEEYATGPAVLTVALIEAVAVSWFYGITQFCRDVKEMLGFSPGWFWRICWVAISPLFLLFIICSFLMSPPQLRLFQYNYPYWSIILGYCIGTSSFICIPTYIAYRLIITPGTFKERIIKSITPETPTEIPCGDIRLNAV
Cytochrome P450 2C8, sequence (P10632 whole entry): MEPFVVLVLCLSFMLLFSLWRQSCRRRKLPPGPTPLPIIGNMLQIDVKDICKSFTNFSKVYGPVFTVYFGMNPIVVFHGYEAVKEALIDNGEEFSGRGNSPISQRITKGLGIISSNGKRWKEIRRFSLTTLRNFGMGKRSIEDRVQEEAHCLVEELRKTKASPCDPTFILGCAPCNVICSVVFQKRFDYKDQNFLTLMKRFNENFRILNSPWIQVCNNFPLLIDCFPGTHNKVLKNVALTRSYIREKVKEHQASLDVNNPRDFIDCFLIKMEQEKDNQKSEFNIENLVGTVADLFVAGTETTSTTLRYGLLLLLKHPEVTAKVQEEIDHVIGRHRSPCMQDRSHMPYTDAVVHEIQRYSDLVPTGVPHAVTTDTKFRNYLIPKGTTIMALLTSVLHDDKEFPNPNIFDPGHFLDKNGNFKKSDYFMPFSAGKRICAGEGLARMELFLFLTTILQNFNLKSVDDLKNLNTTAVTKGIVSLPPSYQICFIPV
5-hydroxytryptamine receptor 2B, sequence (P41595 whole entry): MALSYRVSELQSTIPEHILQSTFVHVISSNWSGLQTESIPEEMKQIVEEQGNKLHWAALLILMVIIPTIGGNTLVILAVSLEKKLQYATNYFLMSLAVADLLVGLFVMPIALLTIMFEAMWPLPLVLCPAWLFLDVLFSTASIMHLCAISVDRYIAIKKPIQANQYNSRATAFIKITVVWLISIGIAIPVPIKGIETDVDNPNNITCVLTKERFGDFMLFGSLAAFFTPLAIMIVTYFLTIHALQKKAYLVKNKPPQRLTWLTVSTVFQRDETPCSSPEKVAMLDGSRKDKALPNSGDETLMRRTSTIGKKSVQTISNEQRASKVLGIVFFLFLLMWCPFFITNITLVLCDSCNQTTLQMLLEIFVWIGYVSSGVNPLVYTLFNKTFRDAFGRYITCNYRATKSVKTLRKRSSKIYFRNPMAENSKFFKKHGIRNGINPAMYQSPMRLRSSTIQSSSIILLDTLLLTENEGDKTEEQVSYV
5-hydroxytryptamine receptor 6, sequence (P50406 whole entry): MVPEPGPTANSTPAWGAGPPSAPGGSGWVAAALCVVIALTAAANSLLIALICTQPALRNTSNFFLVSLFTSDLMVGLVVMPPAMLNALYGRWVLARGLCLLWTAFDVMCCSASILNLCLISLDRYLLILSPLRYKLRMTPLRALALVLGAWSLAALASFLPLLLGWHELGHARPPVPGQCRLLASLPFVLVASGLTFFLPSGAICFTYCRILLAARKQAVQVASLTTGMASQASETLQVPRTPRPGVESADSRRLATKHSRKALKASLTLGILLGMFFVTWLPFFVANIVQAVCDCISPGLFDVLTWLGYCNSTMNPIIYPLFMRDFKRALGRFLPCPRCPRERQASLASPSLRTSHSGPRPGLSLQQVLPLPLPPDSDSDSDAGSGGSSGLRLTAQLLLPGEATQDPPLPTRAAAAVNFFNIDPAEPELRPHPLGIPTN
Histamine H1 receptor, sequence (P35367 whole entry): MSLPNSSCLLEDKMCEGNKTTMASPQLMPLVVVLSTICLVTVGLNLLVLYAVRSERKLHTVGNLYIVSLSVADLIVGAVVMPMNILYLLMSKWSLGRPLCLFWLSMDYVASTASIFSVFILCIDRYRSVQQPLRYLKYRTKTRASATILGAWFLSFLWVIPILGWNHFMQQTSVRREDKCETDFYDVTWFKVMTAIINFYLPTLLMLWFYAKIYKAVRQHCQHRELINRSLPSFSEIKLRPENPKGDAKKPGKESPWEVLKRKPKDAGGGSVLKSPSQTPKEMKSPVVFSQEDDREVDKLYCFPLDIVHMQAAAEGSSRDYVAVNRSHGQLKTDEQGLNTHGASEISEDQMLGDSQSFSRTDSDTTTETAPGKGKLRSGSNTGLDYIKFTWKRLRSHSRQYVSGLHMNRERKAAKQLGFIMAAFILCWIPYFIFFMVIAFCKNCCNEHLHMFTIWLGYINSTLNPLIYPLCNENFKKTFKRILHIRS
Histamine H2 receptor, sequence (P25021 whole entry): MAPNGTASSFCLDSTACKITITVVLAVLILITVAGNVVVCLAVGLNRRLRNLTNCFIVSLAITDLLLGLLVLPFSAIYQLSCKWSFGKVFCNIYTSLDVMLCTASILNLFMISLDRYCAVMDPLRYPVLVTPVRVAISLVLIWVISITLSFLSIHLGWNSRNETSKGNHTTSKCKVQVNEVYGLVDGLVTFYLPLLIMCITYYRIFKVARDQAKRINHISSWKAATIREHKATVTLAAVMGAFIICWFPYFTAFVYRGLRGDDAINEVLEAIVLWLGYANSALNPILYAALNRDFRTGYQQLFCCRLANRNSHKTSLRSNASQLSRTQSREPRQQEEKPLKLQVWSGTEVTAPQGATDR
CYP3A4, sequence (P08684 whole entry): as the sequence (P08684 whole entry) above

Structure (SMILES): CN(C)C(=O)c1ccc(-c2ccc3c(c2)CCN(CCN2CCCC2)C3=O)cc1
inhibition (INH) (Cytochrome P450 2D6): Not Active | Activity (Albumin): Toxic | inhibition (INH) (Cytochrome P450 3A4 [1]): Not Active | Papp A→B [2]: 12.1 ×10⁻⁶ cm/s | inhibition (INH) (Cytochrome P450 2C9): Not Active | Activity [3]: Toxic | Stability (Liver): Stable | AUC (Brain): 642 ng·h/g | Ki (Histamine H1 receptor): > 10 µM | Papp B→A [4]: 31.1 ×10⁻⁶ cm/s | half-life at 1 µM [5]: > 60 min | half-life at 1 µM [6]: 26 min | inhibition (INH) (Cytochrome P450 2A6): Not Active | Ki [7]: > 10 µM | Ki [8]: > 3 µM | Ki [9]: 8.67 µM | inhibition (INH) (Cytochrome P450 2C8): Not Active | Ki [10]: > 10 µM | Ki (D(2) dopamine receptor): > 10 µM | Ki (Histamine H2 receptor): > 55 µM | Stability (Liver microsomes [11]): Stable | fraction unbound [12]: 0.59 | Stability (Liver microsomes [13]): Stable | half-life at 1 µM [14]: 47 min | inhibition (INH) (Cytochrome P450 3A4 [15]): Not Active | inhibition (INH) (Cytochrome P450 1A2): Not Active | Stability [16]: Stable | fraction unbound [17]: 0.5 | inhibition (INH) (Cytochrome P450 2B6): Not Active | inhibition (INH) (Cytochrome P450 2C19): Not Active | EC50 (Histamine H3 receptor [18]): 0.0107 µM | half-life at 1 µM [19]: 69 min | inhibition (INH) (Cytochrome P450 3A4 [20]): Not Active | Kp [21]: 0.27 | Ki [22]: > 3 µM | Ki [23]: > 10 µM | AUC (Plasma): 2369 ng·h/g | Ki (Histamine H3 receptor [24]): 0.0009 µM

inhibition at 3 µM (CYP3A4): 47% | Ki (Histamine H3 receptor [25]): 0.047 µM | Ki (Histamine H3 receptor [24]): 0.0057 µM
Structure (SMILES): O=C1c2ccc(-c3ccc(F)cc3)cc2CCN1CCN1CCCCCC1
